Measurements taken from ChEMBL document CHEMBL5038582, “Adamantyl Isothiocyanates as Mutant p53 Rescuing Agents and Their Structure-Activity Relationships” (J Med Chem, 2021).
Active and inactive are the calls of the source. No cut-off for these calls is given here.

Legend:
[1] = tested on: Cellular tumor antigen p53 (Homo sapiens), P04637 [R273H]; experiment: Reactivation of transactivation function to p53 R273H mutant in human MDA-MB-468 cells assessed as increase in MDM2 mRNA expression at 6 uM incubated for 4 hrs by qRT-PCR analysis; format: cell-based; settings: filed as activator
Method in brief: (§1)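 Cells treated with DMSO or 6 µM test compound for 4 h. RNA extracted, cDNA synthesised, transcript measured by TaqMan qRT-PCR and normalised to GAPDH. Averages from triplicates of repeated experiments, with standard deviation.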

[2] = tested on: MDA-MB-468; experiment: Induction of apoptosis in human MDA-MB-468 cells expressing p53 R273H mutant assessed as decrease in level of uncleaved caspase 3 level at 6 to 12 uM measured after 24 hrs by western blotting analysis; format: functional, cell-based; settings: dose 6-12 µM
Method in brief: (§2)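 Cells treated with DMSO or compound at 6 or 12 µM for 24 h, then lysed in Tris-Cl pH 8.0/NaCl/glycerol/NP-40/EDTA buffer with protease inhibitors. 100 µg lysate resolved on 4-12% SDS-PAGE and blotted to PVDF. Probed with anti-PARP or anti-caspase 3, then HRP secondary and ECL. GAPDH reprobe as control.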

[3] = tested on: MDA-MB-231; experiment: Induction of apoptosis in human MDA-MB-231 cells expressing p53 R280K mutant assessed as decrease in level of uncleaved caspase 3 level at 6 to 12 uM measured after 24 hrs by western blotting analysis; format: functional, cell-based; settings: dose 6-12 µM; method in brief: as §2
[4] = tested on: MDA-MB-231; experiment: Induction of apoptosis in human MDA-MB-231 cells expressing p53 R280K mutant assessed as increase in level of cleaved PARP1 level at 6 to 12 uM measured after 24 hrs by western blotting analysis; format: functional, cell-based; settings: dose 6-12 µM; method in brief: as §2
[5] = tested on: MDA-MB-231; experiment: Downregulation of p53 R280K mutant expression in human MDA-MB-231 cells at 6 to 12 uM measured after 24 hrs by immunoblot analysis; settings: dose 6-12 µM
[6] = tested on: MDA-MB-468; experiment: Induction of apoptosis in human MDA-MB-468 cells expressing p53 R273H mutant assessed as increase in level of cleaved PARP1 level at 6 to 12 uM measured after 24 hrs by western blotting analysis; format: functional, cell-based; settings: dose 6-12 µM; method in brief: as §2
[7] = tested on: MCF7; experiment: Induction of apoptosis in human MCF7 cells expressing wild type p53 assessed as decrease in level of uncleaved PARP1 level at 6 to 12 uM measured after 24 hrs by western blotting analysis; format: functional, cell-based; settings: dose 6-12 µM; method in brief: as §2
[8] = molecular target: Cellular tumor antigen p53 (Homo sapiens) (UniProt P04637); experiment: Activation of p53 in human MCF7 cells assessed as increase in MDM2 mRNA expression at 6 uM incubated for 4 hrs by qRT-PCR analysis; format: cell-based; settings: filed as activator; method in brief: as §1
[9] = tested on: Cellular tumor antigen p53 (Homo sapiens), P04637 [R280K]; experiment: Reactivation of transactivation function to p53 R280K mutant in human MDA-MB-231 cells assessed as increase in NOXA mRNA expression at 6 uM incubated for 4 hrs by qRT-PCR analysis; format: cell-based; settings: filed as activator; method in brief: as §1
[10] = tested on: MDA-MB-468; experiment: Downregulation of p53 R273H mutant expression in human MDA-MB-468 cells at 6 to 12 uM measured after 24 hrs by immunoblot analysis; format: functional, cell-based; settings: dose 6-12 µM
Method in brief: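 24 h exposure to 6 or 12 μM, DMSO control. Lysis in Tris pH 8.0/NaCl/glycerol/NP-40/EDTA buffer with protease inhibitors. 20 µg (MDA-MB-231, MDA-MB-468) or 50 µg (MCF-7) of lysate run on 4-12% SDS-PAGE. Blot probed with p53 DO-1, GAPDH used for reprobe/loading. Triplicate experiments.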

[11] = tested on: MDA-MB-468; experiment: Antiproliferative activity against human MDA-MB-468 cells expressing p53 R273H mutant assessed as inhibition of cell growth incubated for 24 to 72 hrs by WST-1 assay; format: functional, cell-based
Method in brief: (§3)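 WST-1 proliferation assay. Compound diluted in DMSO and added to cells at 1% DMSO final. 4,000 cells/well in duplicate; DMSO-only wells as control, cell-free medium wells for background.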

[12] = tested on: CCD-841CoN; experiment: Cytotoxicity against human CCD841 cells harboring wild type p53 assessed as inhibition of cell growth at 10 to 50 uM incubated for 24 to 72 hrs by WST-1 assay; format: functional, cell-based; settings: dose 10-50 µM, time 24-72 hrs
[13] = tested on: Cellular tumor antigen p53 (Homo sapiens), P04637 [R273H]; experiment: Reactivation of transactivation function to p53 R273H mutant in human MDA-MB-468 cells assessed as increase in NOXA mRNA expression at 6 uM incubated for 4 hrs by qRT-PCR analysis; format: cell-based; settings: filed as activator; method in brief: as §1
[14] = tested on: MDA-MB-231; experiment: Antiproliferative activity against human MDA-MB-231 cells expressing p53 R280K mutant assessed as inhibition of cell growth incubated for 72 hrs by WST-1 assay; format: functional, cell-based; settings: MDA-MB-231, 72 h; method in brief: as §3
[15] = tested on: MCF-10A; experiment: Cytotoxicity against human MCF10A cells expressing wild type p53 assessed as inhibition of cell growth at 10 to 50 uM incubated for 24 to 72 hrs by WST-1 assay; format: functional, cell-based; settings: dose 10-50 µM, time 24-72 hrs
[16] = tested on: MDA-MB-231; experiment: Inhibition of colony formation in human MDA-MB-231 expressing p53 R280K mutant assessed as decrease in number of colonies at 1.5 to 24 uM incubated for 24 hrs followed by incubation in fresh medium for 10 days by methylene blue staining based analysis; format: functional, cell-based; settings: dose 1.5-24 µM
Method in brief: (§4)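 500 cells/well seeded 24 h before treatment. Cells exposed to compound or DMSO control for 24 h at 37 °C, then grown 10 days at 37 °C in RPMI with 10% FBS. Colonies fixed in methanol, stained with methylene blue and counted. Survival expressed as percent of DMSO control.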

[17] = tested on: MCF7; experiment: Antiproliferative activity against human MCF7 cells expressing WT p53 assessed as inhibition of cell growth at 10 to 50 uM incubated for 24 to 72 hrs by WST-1 assay; format: functional, cell-based; settings: dose 10-50 µM, time 24-72 hrs
Method in brief: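 WST-1 proliferation assay. Compound diluted in DMSO so that 10 μl of stock in 1 ml of cells (40,000 cells/ml) gives the test concentration at 1% DMSO. Cells plated at 4,000/well in duplicate and incubated at 37 °C for 24 h or 72 h. Result given as % of the 1% DMSO control.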

[18] = molecular target: Cellular tumor antigen p53 (Homo sapiens) (UniProt P04637); experiment: Activation of p53 in human MCF7 cells assessed as increase in p21 mRNA expression at 6 uM incubated for 4 hrs by qRT-PCR analysis; format: cell-based; settings: filed as activator; method in brief: as §1
[19] = tested on: Cellular tumor antigen p53 (Homo sapiens), P04637 [R280K]; experiment: Reactivation of transactivation function to p53 R280K mutant in human MDA-MB-231 cells assessed as increase in p21 mRNA expression at 6 uM incubated for 4 hrs by qRT-PCR analysis; format: cell-based; settings: filed as activator; method in brief: as §1
[20] = tested on: MCF7; experiment: Inhibition of colony formation in human MCF7 cells expressing wild type p53 assessed as decrease in number of colonies at 1.5 to 24 uM incubated for 24 hrs followed by incubation in fresh medium for 10 days by methylene blue staining based analysis; format: functional, cell-based; settings: dose 1.5-24 µM; method in brief: as §4
[21] = tested on: MCF7; experiment: Induction of apoptosis in human MCF-7 cells expressing wild type p53 assessed increase in number of Annexin-V stained cells at 6 to 12 uM incubated for 24 hrs by AnnexinV-FITC and PI staining based flow cytometry; format: functional, cell-based; settings: dose 6-12 µM
Method in brief: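 24 h treatment, DMSO control. Cells scraped, washed in PBS, then given fluorochrome-conjugated Annexin V for 15 min at RT in the dark, followed by PI (0.1 µg/ml) in binding buffer. Read by flow cytometry on LSRFortessa. Annexin V-positive cells expressed relative to the DMSO control.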

SMILES	Activity [1]	Activity [2]	Activity [3]	Activity [4]	p53 R280K downregulation (active/not active) [5]	Activity [6]	Activity [7]	Activity [8]	Activity [9]	inhibition [10]	IC50 [11] [µM]	Activity [12]	Activity [13]	IC50 [14] [µM]	Activity [15]	inhibition [16]	Activity [17]	Activity [18]	Activity [19]	inhibition [20]	other results
S=C=NCCCC12CC3CC(CC(C3)C1)C2	Active	Active	Active	Active	Active	Active	inactive	Active	Active	Active	12	inactive	Active	12	inactive	Active	Active	Active	Active	Active	Activity [21]: inactive
[Se]=C=NCCC12CC3CC(CC(C3)C1)C2	Active	Active	Active	Active	Active	Active	inactive	Active	Active	Active	6	inactive	Active	6	inactive	Active	Active	Active	Active	Active	Activity [21]: inactive
